Cl transport mod: KCC2 cotransporter modulators, thallium flux, primary screen, cell-based, HEK293 KCC2, FluoZin-2 fluorescence, MLSMR | B-score of Tl+ flux slope (higher = more flux/activation; lower = inhibition) at 10 µM | Solute carrier family 12 member 5 (Homo sapiens), Q9H2X9 | 190,000 tested, 2.2% active | KCC2 cells, thallium flux FluoZin-2 fluorescence | AID 1456, 2008;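 active = thallium flux slope and its plate-corrected score both differing from the plate sample mean at a set confidence after two filtering rounds, in either direction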;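 also: slope of fluorescence scaled to starting intensity during 10 to 20 s after thallium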
b-catenin transl: modulators of beta-catenin nuclear translocation, primary screen, imaging, HeLa cells, immunofluorescence, high-content; nuclear translocation activity, % at 5 µM; 190,000 tested, 0.3% active;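 active = nuclear translocation activity above 50% at 5 µM, with a well cell count of 50 or more; inconclusive = wells under 50 cells across six images, flagged as toxic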;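 also: per-cell ratio of nuclear to cytoplasmic median beta-catenin stain intensity; plate controls were DMSO negative control for no effect and GSK-3 inhibitor IX positive control for full effect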
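Read-out: Nuclear/cytoplasmic beta-catenin signal ratio, % activation | Assay system: Human HeLa cell line | Times: 24 h compound exposure at 37°C, 5% CO2 | Signal: Fluorescence imaging of beta-catenin antibody stain plus DAPI | Dosing: 5 µM primary, 0.02–20 µM confirmation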
MT stabilizer: microtubule stabilizers in HeLa cells, primary screen, imaging, high-content imaging; % tubulin-high responders, % at 10 µM; HeLa tubulin immunostaining HCS, 24 h; share of cells brighter than vehicle mean+2SD; AID 2205, 2009; 200,000 tested, 0.83% active;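 active = plate Z-score above 3 for both tubulin-high and condensed-nucleus cell shares, with cell loss under 80%, at 10 µM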;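 also: anti alpha tubulin signal scored within the nucleus-defined area of each cell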
DTT redox prof: compounds producing H2O2 with reducing agent – biochemical, NIH compound library profiling, artefact control for MLSCN library redox annotation, primary screen; DTT-dependent redox cycling H2O2, phenol red/HRP absorbance; 100% = 100 µM peroxide control, 0% = buffer; activation, % at 10 µM; 200,000 tested, 0.03% active; AID 878, 2007;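 active = activation of at least 50% relative to the plate's high and low controls in the primary single-dose screen; inactive = activation below 50%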;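 also: compound incubated with DTT at 0.8 mM final as the reducing agent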
ROMK mod: ROMK potassium channel modulators, primary screen, cell-based, thallium flux, MLSMR library; ATP-sensitive inward rectifier potassium channel 1 (Homo sapiens), P48048; Tet-inducible ROMK, thallium flux fluorescence; actives lie on both sides; B-score at 10 µM; 130,000 tested, 2% active;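 active = signal ratio slope over the read window, or its plate-corrected B-score, at least 3 SD from the plate mean, either direction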;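 also: B-score of the F/F0 ratio slope over 7 to 12 s after thallium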
Target sequence (P48048 whole entry, looked up): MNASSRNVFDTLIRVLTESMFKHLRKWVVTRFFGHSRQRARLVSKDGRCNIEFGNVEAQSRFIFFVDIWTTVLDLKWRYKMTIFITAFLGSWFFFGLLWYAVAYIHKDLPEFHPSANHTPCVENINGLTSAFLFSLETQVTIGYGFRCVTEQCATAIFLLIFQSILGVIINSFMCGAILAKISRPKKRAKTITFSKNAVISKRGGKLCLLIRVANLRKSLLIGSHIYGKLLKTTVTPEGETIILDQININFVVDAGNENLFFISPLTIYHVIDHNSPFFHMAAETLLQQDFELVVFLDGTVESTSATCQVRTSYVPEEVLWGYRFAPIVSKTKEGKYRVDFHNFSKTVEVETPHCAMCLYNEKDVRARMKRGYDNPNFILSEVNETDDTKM
ROMK hit retest: ROMK channel modulator hit retest, confirmation, cell-based, thallium flux, duplicate, resupplied hits; shares compounds with ROMK mod; fluorescence ratio; hits give low values; normalized thallium flux (F/F0 slope) at 10 µM; 3,000 tested, 54% active;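 active = Flux at 10 µM at least 3 SD below or above vehicle control mean in one or both replicates; inconclusive = no clear call, values can overlap the other calls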
The depositor's hits bear a star; i = inactive; ? = inconclusive; . = no result given. Only some compounds are listed: those with a hit (about 3.7% of all), similar ones and a draw of the others.

SMILES	Cl transport mod	b-catenin transl	MT stabilizer	DTT redox prof	ROMK mod	ROMK hit retest
CSc1ccccc1C(=O)C1CCCN(S(=O)(=O)c2c(C)noc2C)C1 (stereo not drawn)	-0.59	0	3	-1	0.066	.
C[n+]1cnc(-c2ccccc2)cc1-c1ccccc1	0.058	.	1	0	1.1	.
COc1ccccc1OCC(O)Cn1c(=N)n(Cc2ccccc2)c2ccccc21 (stereo not drawn)	-0.1	.	3	0	-7.8*	0.048*
CCN(CC(=O)NC1CCS(=O)(=O)C1)S(=O)(=O)c1ccc(C)c(C)c1 (stereo not drawn)	-0.19	0	2	0	-0.52	.
CC(C)c1[nH]nc2c1C(c1cccs1)C(C#N)=C(N)O2 (stereo not drawn)	-0.096	-1	3	1	-5.7*	0.058*
CCC1SC2=NC(C)=C(C(=O)OCCOC)C(/C=C/c3ccccc3OC)N2C1=O (stereo not drawn)	-1.3	1	4	3	.	0.059*
O=C1Nc2ccccc2/C1=C/c1cnc(-c2ccccc2)[nH]1	0.8	0	.	.	.	0.048*
CC(NCC(O)COCc1ccc(Cl)cc1)c1ccccc1 (stereo not drawn)	0.51	.	2	-1	-2*	0.049*
CCOc1ccc(/C=N/OC(C)C(=O)NCc2ccc3c(c2)OCO3)cc1 (stereo not drawn)	0.67	-1	4	0	-0.77	.
O=C(CSc1ncn[nH]1)Nc1ccc(S(=O)(=O)N2CCCC2)cc1	-1.1	.	2	0	.	.
COc1ccc(C2=CC(=O)C=CC2=O)cc1	-1.6	1	.	.	.	.
N#C/C(=C\c1cccs1)C(=O)c1ccccc1Cl	-1.1	0	.	.	.	0.052*
COc1ccc(C(=O)Nc2ccnc(-c3cccnc3)n2)cc1	.	-2	2	-1	4.4*	0.1*
COC(=O)c1ccccc1NC(=O)CSc1nccc(C)n1	-0.8	1	3	0	-0.037	.
N/C(=N\OC(=O)COc1ccc2ccccc2c1Br)c1ccncc1	-1	1	7	0	0.073	.
CC(=O)c1ccc(N2CCN(C(=O)COc3ccc(F)cc3)CC2)c(F)c1	-0.94	-4	3	0	-2.8*	0.061*
CN(Cc1ccccc1NS(=O)(=O)c1ccc2ccccc2c1)C1CCCCC1	-1	-4	3	0	-2.9*	?
COc1ccc(/C=C/C(=O)Nc2cccc(C(C)=O)c2)cc1	-0.56	-4	2	0	1.4*	?
COC(=O)C1(C(C[N+](=O)[O-])c2ccc(C)cc2)C(=O)NCC1c1ccco1 (stereo not drawn)	-0.081	0	.	.	.	.
O=C(NC(=S)Nc1ccc(N2CCCC2)cc1)c1ccccc1[N+](=O)[O-]	0.17	.	4	0	0.086	.
Fc1ccc(Nc2nnc(C(F)(F)F)s2)cc1Cl	.	2	.	.	.	0.062*
CN1CCN(C(=S)c2ccc(Cl)cc2)CC1	.	-5	1	0	0.41	.
COc1ccccc1-c1nn2c(-c3ccco3)nnc2s1	-2.8	3	.	0	-1.3	0.057*
CCCCn1c(NC(=O)CC)c(C#N)c2nc3ccccc3nc21	0.46	.	2	3	.	.
CCCCC#Cc1cncc(C(=O)N/N=C/c2cccc(OC)c2)c1	0.32	0	.	.	.	.
SMILES	Cl transport mod	b-catenin transl	MT stabilizer	DTT redox prof	ROMK mod	ROMK hit retest
O=C(Nc1nnc(SCc2ccc(F)cc2)s1)c1cccnc1Cl	-2	0	15	-2	1.6	.
O=C(c1ccc(Cl)cc1)c1oc2ccccc2c1CS(=O)(=O)c1ccccc1	0.023	-1	3	-3	.	.
O=C(NC(=S)N1CCOCC1)C12CC3CCC(CC(C3)C1)C2	2.6	0	2	0	.	.
CC(C)(C)N1CC2(c3ccccc3)CN(C(C)(C)C)CC(c3ccccc3)(C1)C2=O	0.15	.	3	0	3*	0.075
CCOc1ccccc1C1CC(=O)Nc2cc3c(cc21)OCCO3 (stereo not drawn)	.	1	14	-3	1.5	.
COC(=O)c1cccc(C(=O)Nc2cnc3ccccc3c2)n1	-0.19	-2	2	1	.	0.05*
CCOc1cc(/C=N/N=C(N)N)ccc1OCc1ccc(Cl)cc1	0.12	?	65	0	-3.9*	0.053*
